How the values were obtained:
Type in all cases: functional
Settings in all cases: read-out: DIZ
Bacillus subtilis [1] = experiment: Antimicrobial activity against Bacillus subtilis RCMB 101001 at 2.5 mg/ml by agar diffusion technique
Method in brief: (§1)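 Agar well diffusion. Test compounds and reference standard drugs were diluted to 5.0, 2.5 and 1.0 mg/mL and applied to 0.6 cm wells. Inhibition zone beyond the control was scored as 0 (no inhibition), + (0.1–0.5 cm), ++ (0.6–1.0 cm) or +++ (1.0–1.5 cm).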

Pseudomonas aeruginosa [2] = experiment: Antimicrobial activity against Pseudomonas aeruginosa RCMB 102002 at 1 mg/ml by agar diffusion technique; method in brief: as §1
Escherichia coli [3] = experiment: Antimicrobial activity against Escherichia coli RCMB 103001 at 2.5 mg/ml by agar diffusion technique; method in brief: as §1
Aspergillus fumigatus [4] = experiment: Antimicrobial activity against Aspergillus fumigatus RCMB 002008 at 5 mg/ml by agar diffusion technique; method in brief: as §1
Penicillium italicum [5] = experiment: Antimicrobial activity against Penicillium italicum RCMB 001018 at 5 mg/ml by agar diffusion technique; method in brief: as §1
[6] = tested on: Syncephalastrum racemosum; experiment: Antimicrobial activity against Syncephalastrum racemosum RCMB 016001 at 1 mg/ml by agar diffusion technique; method in brief: as §1
[7] = tested on: Syncephalastrum racemosum; experiment: Antimicrobial activity against Syncephalastrum racemosum RCMB 016001 at 5 mg/ml by agar diffusion technique; method in brief: as §1
Escherichia coli [8] = experiment: Antimicrobial activity against Escherichia coli RCMB 103001 at 5 mg/ml by agar diffusion technique; method in brief: as §1
Bacillus subtilis [9] = experiment: Antimicrobial activity against Bacillus subtilis RCMB 101001 at 1 mg/ml by agar diffusion technique; method in brief: as §1
Aspergillus fumigatus [10] = experiment: Antimicrobial activity against Aspergillus fumigatus RCMB 002008 at 1 mg/ml by agar diffusion technique; method in brief: as §1
Penicillium italicum [11] = experiment: Antimicrobial activity against Penicillium italicum RCMB 001018 at 2.5 mg/ml by agar diffusion technique; method in brief: as §1
[12] = tested on: Syncephalastrum racemosum; experiment: Antimicrobial activity against Syncephalastrum racemosum RCMB 016001 at 2.5 mg/ml by agar diffusion technique; method in brief: as §1
Candida albicans [13] = experiment: Antimicrobial activity against Candida albicans RCMB 005003 at 5 mg/ml by agar diffusion technique; method in brief: as §1
Bacillus subtilis [14] = experiment: Antimicrobial activity against Bacillus subtilis RCMB 101001 at 5 mg/ml by agar diffusion technique; method in brief: as §1
Staphylococcus aureus [15] = experiment: Antimicrobial activity against Staphylococcus aureus RCMB 106001 at 5 mg/ml by agar diffusion technique; method in brief: as §1
Aspergillus fumigatus [16] = experiment: Antimicrobial activity against Aspergillus fumigatus RCMB 002008 at 2.5 mg/ml by agar diffusion technique; method in brief: as §1
Penicillium italicum [17] = experiment: Antimicrobial activity against Penicillium italicum RCMB 001018 at 1 mg/ml by agar diffusion technique; method in brief: as §1
Pseudomonas aeruginosa [18] = experiment: Antimicrobial activity against Pseudomonas aeruginosa RCMB 102002 at 2.5 mg/ml by agar diffusion technique; method in brief: as §1
Candida albicans [19] = experiment: Antimicrobial activity against Candida albicans RCMB 005003 at 1 mg/ml by agar diffusion technique; method in brief: as §1
Candida albicans [20] = experiment: Antimicrobial activity against Candida albicans RCMB 005003 at 2.5 mg/ml by agar diffusion technique; method in brief: as §1
Escherichia coli [21] = experiment: Antimicrobial activity against Escherichia coli RCMB 103001 at 1 mg/ml by agar diffusion technique; method in brief: as §1
Staphylococcus aureus [22] = experiment: Antimicrobial activity against Staphylococcus aureus RCMB 106001 at 2.5 mg/ml by agar diffusion technique; method in brief: as §1
Pseudomonas aeruginosa [23] = experiment: Antimicrobial activity against Pseudomonas aeruginosa RCMB 102002 at 5 mg/ml by agar diffusion technique; method in brief: as §1
Staphylococcus aureus [24] = experiment: Antimicrobial activity against Staphylococcus aureus RCMB 106001 at 1 mg/ml by agar diffusion technique; method in brief: as §1

SMILES | zone of inhibition at 2500 µg/mL (Bacillus subtilis [1]) [mm] | zone of inhibition at 1000 µg/mL (Pseudomonas aeruginosa [2]) [mm] | zone of inhibition at 2500 µg/mL (Escherichia coli [3]) [mm] | zone of inhibition at 5000 µg/mL (Aspergillus fumigatus [4]) [mm] | zone of inhibition at 5000 µg/mL (Penicillium italicum [5]) [mm] | zone of inhibition at 1000 µg/mL [6] [mm] | zone of inhibition at 5000 µg/mL [7] [mm] | zone of inhibition at 5000 µg/mL (Escherichia coli [8]) [mm] | zone of inhibition at 1000 µg/mL (Bacillus subtilis [9]) [mm] | zone of inhibition at 1000 µg/mL (Aspergillus fumigatus [10]) [mm] | zone of inhibition at 2500 µg/mL (Penicillium italicum [11]) [mm] | zone of inhibition at 2500 µg/mL [12] [mm] | zone of inhibition at 5000 µg/mL (Candida albicans [13]) [mm] | zone of inhibition at 5000 µg/mL (Bacillus subtilis [14]) [mm] | zone of inhibition at 5000 µg/mL (Staphylococcus aureus [15]) [mm] | zone of inhibition at 2500 µg/mL (Aspergillus fumigatus [16]) [mm] | zone of inhibition at 1000 µg/mL (Penicillium italicum [17]) [mm] | zone of inhibition at 2500 µg/mL (Pseudomonas aeruginosa [18]) [mm] | zone of inhibition at 1000 µg/mL (Candida albicans [19]) [mm] | zone of inhibition at 2500 µg/mL (Candida albicans [20]) [mm] | also measured
S=c1[nH]nc(-c2cccnc2)n1/N=C\c1ccccc1OCCCOc1ccccc1/C=N\n1c(-c2cccnc2)n[nH]c1=S | 1 | 0 | 0 | 0 | 0 | 0 | 1 | 0 | 1 | 0 | 0 | 1 | 0 | 1 | 1 | 0 | 0 | 0 | 0 | 0 | zone of inhibition at 1000 µg/mL (Escherichia coli [21]): 0 mm; zone of inhibition at 2500 µg/mL (Staphylococcus aureus [22]): 1 mm; zone of inhibition at 5000 µg/mL (Pseudomonas aeruginosa [23]): 0 mm; zone of inhibition at 1000 µg/mL (Staphylococcus aureus [24]): 0 mm
Nn1c(-c2cccnc2)n[nH]c1=S | 0 | 0 | 0 | 0 | 1 | 0 | 0 | 1 | 0 | 0 | 0 | 0 | 0 | 0 | 0 | 0 | 0 | 0 | 0 | 0 | zone of inhibition at 1000 µg/mL (Escherichia coli [21]): 0 mm; zone of inhibition at 2500 µg/mL (Staphylococcus aureus [22]): 0 mm; zone of inhibition at 5000 µg/mL (Pseudomonas aeruginosa [23]): 0 mm; zone of inhibition at 1000 µg/mL (Staphylococcus aureus [24]): 0 mm
S=c1[nH]nc(-c2cccnc2)n1/N=C\c1ccccc1OCCCCOc1ccccc1/C=N\n1c(-c2cccnc2)n[nH]c1=S | 0 | 0 | 0 | 0 | 1 | 0 | 1 | 0 | 0 | 0 | 1 | 1 | 1 | 0 | 1 | 0 | 1 | 1 | 0 | 0 | zone of inhibition at 1000 µg/mL (Escherichia coli [21]): 0 mm; zone of inhibition at 2500 µg/mL (Staphylococcus aureus [22]): 0 mm; zone of inhibition at 5000 µg/mL (Pseudomonas aeruginosa [23]): 1 mm; zone of inhibition at 1000 µg/mL (Staphylococcus aureus [24]): 0 mm
S=c1[nH]nc(-c2cccnc2)n1/N=C\c1ccccc1OCCOCCOc1ccccc1/C=N\n1c(-c2cccnc2)n[nH]c1=S | 1 | 0 | 0 | 1 | 1 | 0 | 1 | 0 | 1 | 0 | 1 | 0 | 0 | 1 | 0 | 1 | 1 | 0 | 0 | 0 | zone of inhibition at 1000 µg/mL (Escherichia coli [21]): 0 mm; zone of inhibition at 2500 µg/mL (Staphylococcus aureus [22]): 0 mm; zone of inhibition at 5000 µg/mL (Pseudomonas aeruginosa [23]): 0 mm; zone of inhibition at 1000 µg/mL (Staphylococcus aureus [24]): 0 mm
S=c1[nH]nc(-c2cccnc2)n1/N=C\c1ccccc1OCCOCCOCCOc1ccccc1/C=N\n1c(-c2cccnc2)n[nH]c1=S | 0 | 0 | 0 | 0 | 6 | 0 | 0 | 0 | 0 | 0 | 1 | 0 | 1 | 0 | 1 | 0 | 1 | 0 | 0 | 0 | zone of inhibition at 1000 µg/mL (Escherichia coli [21]): 0 mm; zone of inhibition at 2500 µg/mL (Staphylococcus aureus [22]): 0 mm; zone of inhibition at 5000 µg/mL (Pseudomonas aeruginosa [23]): 0 mm; zone of inhibition at 1000 µg/mL (Staphylococcus aureus [24]): 0 mm
Nn1c(SCCSc2nnc(-c3cccnc3)n2N)nnc1-c1cccnc1 | 0 | 0 | 0 | 0 | 1 | 0 | 0 | 1 | 0 | 0 | 1 | 0 | 1 | 0 | 1 | 0 | 0 | 0 | 1 | 1 | zone of inhibition at 1000 µg/mL (Escherichia coli [21]): 0 mm; zone of inhibition at 2500 µg/mL (Staphylococcus aureus [22]): 0 mm; zone of inhibition at 5000 µg/mL (Pseudomonas aeruginosa [23]): 0 mm; zone of inhibition at 1000 µg/mL (Staphylococcus aureus [24]): 0 mm
Nn1c(SCCCSc2nnc(-c3cccnc3)n2N)nnc1-c1cccnc1 | 0 | 0 | 0 | 1 | 0 | 0 | 1 | 0 | 0 | 0 | 0 | 0 | 1 | 0 | 0 | 1 | 0 | 0 | 0 | 0 | zone of inhibition at 1000 µg/mL (Escherichia coli [21]): 0 mm; zone of inhibition at 2500 µg/mL (Staphylococcus aureus [22]): 0 mm; zone of inhibition at 5000 µg/mL (Pseudomonas aeruginosa [23]): 0 mm; zone of inhibition at 1000 µg/mL (Staphylococcus aureus [24]): 0 mm
Nn1c(SCCCCSc2nnc(-c3cccnc3)n2N)nnc1-c1cccnc1 | 1 | 0 | 0 | 0 | 0 | 1 | 1 | 0 | 0 | 0 | 0 | 1 | 0 | 1 | 1 | 0 | 0 | 0 | 0 | 0 | zone of inhibition at 1000 µg/mL (Escherichia coli [21]): 0 mm; zone of inhibition at 2500 µg/mL (Staphylococcus aureus [22]): 1 mm; zone of inhibition at 5000 µg/mL (Pseudomonas aeruginosa [23]): 0 mm; zone of inhibition at 1000 µg/mL (Staphylococcus aureus [24]): 0 mm
